The EternaBench riboswitch data

Tested on: MS2 coat protein
Experiment: apparent Kd, MS2 coat protein; higher = weaker binding; RNA-MaP array; FMN 200 µM where present
Method in brief: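 Designs on Illumina sequencing-chip clusters, transcribed by stalled E. coli RNA polymerase, were exposed to SNAP-549-labelled MS2 coat protein in doubling steps from 0.7 or 1.5 nM up to 3 µM, without and then with constant ligand. The buffer held 100 mM Tris-HCl pH 7.5, 80 mM KCl, 4 mM MgCl2, BSA, DTT, yeast tRNA and Tween-20. Apparent Kd values are medians of filtered per-cluster binding-curve fits to green signal normalised to red-channel RNA signal and control-cluster median Fmax.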

[1] = designed as: ON switch for flavin mononucleotide, no ligand
[2] = ligand present: flavin mononucleotide, designed as: ON switch for flavin mononucleotide
[3] = designed as: OFF switch for flavin mononucleotide, no ligand
[4] = ligand present: flavin mononucleotide, designed as: OFF switch for flavin mononucleotide

| Sequence | apparent Kd [1] | apparent Kd [2] | apparent Kd [3] | apparent Kd [4] |
| --- | --- | --- | --- | --- |
| AAACACGGACAUGAGGAUCACCCAUGUGGCGAAAGCCUUGGGAGAAGGUAUUAUGCAAAGCAUUAUAAGGAUAUUCAUACCGUG | 821 nM | 187 nM | – | – |
| AUAUAUAUAUCAGGAUAUGGACAGGCCUGUCCGUAUUGAGACAGUAACAUGAGGAUCACCCAUGUCCAGAAGGGAUCUAUAUAU | – | – | 40.5 nM | 49.4 nM |
| GUUAUGCAGCAGGAUAUCCAUCCGCGGUAUGAUGGAGAAGGGCUGACAUGAGGAUCACCCAUGUGCGUCCUAGG | – | – | 40.3 nM | 97.1 nM |
| AAAUAGGUAGGAUAUACAUGGAUAUACAUUCAUGUGGACCUACAUGAGGAUCACCCAUGUAGAAGGACCUAGUA | – | – | 40.2 nM | 43.7 nM |
| AGUCGGCGAGGAUAUACAUGAGGAUCACCCAUGUAUGAUCCUAGACCUGUAGGUCCAUGUAGAAGGCGCUGACA | – | – | 63.6 nM | 29.1 nM |
| AACGGGUCAGGAUAUUGUUAGUUUAGUUGUUUGUAUUAGUUCGAGAAGGGACAUGAGGAUCACCCAUGUGGUAA | – | – | 66.1 nM | 62 nM |
| AUGUCUUAGUAGAAGGGACAUCGGCUGGUAAGCAUCAUCUCCUUCUCACAUGAGGAUCACCCAUGUCAGGAUAUACUAAGAUAC | – | – | – | 38.5 nM |
| GGCCGUUUACAUGAGGAUCACCCAUGUCCGGAUUGUUGGCCCAGAAGGCAUUACGAAUUCGGCUAUGAGGAUAUGGGUUACAAG | 215 nM | 119 nM | – | – |
| CAUUGACGACAAUUACAUGAGGAUCACCCAUGUUUUGGGAUGCAGGAUAUGUGGUAUAUUAAUUAACAGAAGGGCAAUAAUUUU | 34.7 nM | – | – | – |
| AGAUGACAAAGUCAUCUCGCUCUGACAUGAGGAUCACCCAUGUAGGAUAUAUUACUCAAAGAGUAAUAGAAGGACAUGUGUCUG | – | – | 36.3 nM | 115 nM |
| UGCGUACAAGCAAACAUGAGGAUCACCCAUGUGGUCUUAUGCGAGGAUAUCGGGAAGGAGGAUUCCGAGAAGGUGCGGUGAGCC | 31.4 nM | 26.5 nM | – | – |
| CAGAUAAAAGUGUGGUCGUCGACAUGAGGAUCACCCAUGUACGAGGAUAUGUAAUAUACGGUAUAGCAGAAGGCGUAUGGGUGU | – | – | 74.6 nM | 103 nM |
| AAGCGACGAGGAUAUCGGUGGCUGAACAUGAGGAUCACCCAUGUGAACCGAUGGCAGUGUCGAGAAGGUGUUGAGU | – | – | 13.9 nM | 16.1 nM |
| GGGUACAUCGGAGGAUAUCAUGUAAAUACAUGAGGAUCACCCAUGUCGUUGGAGACAUCGGAGAUUGAGAAGGCCGAUGUACCG | 199 nM | 339 nM | – | – |
| AAGAAACAUGAGGAUCACCCAUGUAAAUAAAUCUCAGGAUAUCGUACAUGGAAGAUCUAACGAGAAGGGAGAAGAA | 137 nM | 140 nM | – | – |
| UAUAUAUAGUAAGGAUAUGUAUAUACUUUAUAAACAGAAGGUACUGACAUGAGGAUCACCCAUGUUUUAGUGUGGGCAUGUAGA | – | – | 75.9 nM | 102 nM |
| GGCGUGUUAGGAUAUCGCGGCGGCGGCGUUUGUUGUUGUUGUGAGAAGGAACAUGAGGAUCACCCAUGUAUGCC | – | – | 34.8 nM | 55 nM |
| GAGAAGAGGGAAGGAUAUACAUGAGGAUCACCCAUGUAGAUAGGUAUAAUAGGUUGUUGUAGUAUGUAGAAGGUCCGGUUUGUU | – | – | 18.9 nM | 22.5 nM |
| UCUCUGCGAGGAUAUACGUUUGCGCGCUUUCGUUUGCGCGUACAUGAGGAUCACCCAUGUAGAAGGCGCGUUUC | – | – | 13.2 nM | 14.1 nM |
| GAUACACAUGAGGAUCACCCAUGUGAGGAUAUGCGUACGUUGUCCGUAGGCGACGUGCGCAGAAGGCGCGAGGU | – | – | 41.4 nM | 36.2 nM |
| CCGAUGAGAGUCGGGCUACAUGAGGAUCACCCAUGUGCUUCACAGGAUAUGGUACGUAGUGAGUUCCAGAAGGGUGAUUAAUCU | 316 nM | 48.7 nM | – | – |
| CAAUUUAUGUCAGGAUAUACAAUACAAUGAUUAGUAGAAGGGAUUAAUACAUGAGGAUCACCCAUGUCAUGUGUCAUCGUAACC | – | – | 22.3 nM | 17.4 nM |
| CACCGGCCCUAUAUGUUCUAGACAUGAGGAUCACCCAUGUAUAGAAGGGUCUUCGCGAAACGCAGACAGGAUAUGUACAGGAGU | – | – | 6.08 nM | 9.13 nM |
